Assay outcomes as filed in PubChem.
Only some compounds are listed: those with a hit (about 1.6% of all), similar ones and a draw of the others.
Bfl-1 A1 inh: inhibitors of the anti-apoptotic protein A1, read as caspase activation | MEF A1-2A-BIM cells, Caspase-Glo 3/7 luminescence, 3 h; percent of clofoctol response, vehicle zero | caspase activation, % (no concentration beside the values) | actives 0.066% (n = 330,000) | AID 2462;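 active means over half of replicate activation scores above 10%, or exactly half above 10 with the replicate mean above 10; inconclusive means replicate mean below 10 yet half the replicates above 10; inactive means over half of replicates below 10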
SR-BI uptake up: enhances SR-BI lipid uptake from DiI-HDL; CHO ldlA[mSR-BI] cells, DiI-HDL uptake fluorescence, 3 h; 100 = double the neutral-control signal; actives 0.096% (n = 320,000); AID 504775; activation, % at 12.5 µM;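 active means mean replicate activation of at least 60% and every replicate at or above 60%; inconclusive means mean or all-replicate condition met, but not both; inactive means mean below 60% and not all replicates reaching 60%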
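Material: SR-BI-overexpressing, LDLR-lacking CHO cells; schedule: compound exposure 3 h, 37 °C; reagent: DiI-labelled HDL at 10 µg/mL final; technique: bottom-read fluorescence, 550/595 nm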
TAG inh: triacylglycerol accumulation inhibition; inhibition, % at 12.5 µM; H9c2 cells, Nile Red lipid (TAG) fluorescence; cells loaded with 200 µM oleic acid; AID 651582; actives 0.66% (n = 230,000);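 active means pattern-corrected inhibition of lipid staining of at least 50% with the nuclear-stain viability signal not falling by more than 50%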
SR-BI HDL uptake: blocks mouse SR-BI lipid uptake from DiI-HDL; Q61009; ldlA[mSR-BI] CHO cells, DiI-HDL uptake fluorescence, 3 h; inhibition, % at 12.5 µM; actives 0.96% (n = 320,000);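 active means mean replicate inhibition of at least 70% and a set share of replicates each scoring 70 or more; inconclusive means meets just one of the two criteria; inactive means fails both criteria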
Target sequence (Q61009 whole entry, looked up): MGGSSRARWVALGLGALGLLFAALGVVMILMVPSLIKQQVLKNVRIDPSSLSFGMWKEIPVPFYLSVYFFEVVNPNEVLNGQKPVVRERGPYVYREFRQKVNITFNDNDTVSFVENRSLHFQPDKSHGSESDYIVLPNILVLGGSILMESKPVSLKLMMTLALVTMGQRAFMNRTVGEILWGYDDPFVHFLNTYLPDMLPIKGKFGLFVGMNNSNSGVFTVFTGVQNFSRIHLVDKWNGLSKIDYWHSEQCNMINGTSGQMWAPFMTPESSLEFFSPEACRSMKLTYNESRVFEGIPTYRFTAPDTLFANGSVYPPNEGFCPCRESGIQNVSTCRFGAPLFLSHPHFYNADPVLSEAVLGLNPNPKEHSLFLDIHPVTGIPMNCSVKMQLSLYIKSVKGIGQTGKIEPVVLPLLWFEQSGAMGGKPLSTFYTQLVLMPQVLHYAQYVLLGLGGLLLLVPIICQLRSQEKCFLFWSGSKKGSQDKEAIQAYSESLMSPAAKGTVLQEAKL
Vif imaging: HIV Vif inhibition; inhibition, % at 7.49 µM; actives 0.35% (n = 340,000); HEK293T cells, Vif self-association by quenched fluorescence, imaging, 24 h; in the data active means inhibition above about 50%, passing the limit was not always enough; inconclusive means no clear call, values can overlap the other calls; inactive means below about 31%
Each line names hits and unclear results; the compound was inactive in the other large screens; ! = not active in a repeat.

Cc1ccccc1S(=O)(=O)Nc1nc2ccccc2nc1NCCO	Vif imaging 51.5 (no result: TAG inh)
C=CCN1N=C(c2ccc(NC(=O)c3ccccc3)cc2)CSC1=O	none
COc1cc(C(=O)NCCc2cn3ccccc3n2)cc(OC)c1OC	none
CCN1CCN(c2ccc(NC(=O)c3cccc(S(=O)(=O)N4CCCC4)c3)cc2)CC1	none
O=C(N/N=C/c1ccccc1)c1cccc2ccccc12	none
CN1CCc2c(sc(NC(=O)c3ccco3)c2C(N)=O)C1	none
N#Cc1ccc(-c2csc(NC3=NCCCCC3)n2)cc1	SR-BI HDL uptake 74.9 (no result: Bfl-1 A1 inh)
CCOc1ccc2nc(NC(=O)CN3CCN(CC)CC3)sc2c1	none (no result: TAG inh)
CC(C)c1nc2oc3c(NCCO)ncnc3c2c2c1COC(C)(C)C2	SR-BI uptake up 239
CC1CCC(=C(C#N)c2nc(-c3cc4ccccc4oc3=O)cs2)CC1 (configuration not stated)	SR-BI HDL uptake 76
Cc1ccc(-c2nc(NC(=O)c3nn(C)cc3[N+](=O)[O-])sc2C)cc1	Bfl-1 A1 inh 11 (no result: TAG inh, Vif imaging)
CCOC(=O)c1sc(NNC(=O)c2ccc(C)cc2)nc1C	Vif imaging inconclusive
COc1ccc([N+](=O)[O-])cc1NC(=O)Nc1cccc(Cl)c1	SR-BI HDL uptake 83 (no result: TAG inh)
CC(=O)C1=C(C)NC(SCC(=O)c2ccc(Cl)cc2)=C(C#N)C1c1ccco1 (configuration not stated)	Vif imaging 57.7 (no result: TAG inh)
Cc1nn(C)cc1NC(=O)c1cc2nc(-c3ccco3)cc(C(F)(F)F)n2n1	none
Cc1cccc(OCC(=O)Nc2ccc3c(c2)nc(CCN2CCN(c4ccccn4)CC2)n3C)c1	SR-BI HDL uptake 73.1 (no result: TAG inh)
Cc1nn(-c2ccccc2)c(C)c1/C=N/NC(=O)CSc1nc2ccccc2c(=O)n1-c1ccc(Br)cc1	Bfl-1 A1 inh 7.1, SR-BI HDL uptake 74 (no result: Vif imaging)
Cc1ccccc1-c1nc(-c2ccc(NC(=O)c3ccc4c(c3)OCO4)cc2)no1	none (no result: TAG inh)
C=CCN(c1ccccc1)S(=O)(=O)c1cccc(C(=O)Nc2ccncc2)c1	none
O=C(Nc1ccccc1N1CCN(c2ccccc2)CC1)c1ccccc1F	SR-BI HDL uptake 75.0 (no result: TAG inh)
CCOc1ccc(NC(=O)CN(C)C(=O)c2ccncc2)cc1OCC	none
CN(C)CC/C=C1\c2ccccc2Sc2ccc(Cl)cc21	none
CCCCc1c(C)nc(Nc2ccc(OC)cc2)[nH]c1=O	SR-BI uptake up 60 (no result: TAG inh)
CCC(=O)c1ccc(OCC(=O)NCc2ccccc2CN2CCCC2)cc1	none
Cc1csc(SCCn2c(N3CCN(c4ccccc4)CC3)nc3c2c(=O)[nH]c(=O)n3C)n1	Vif imaging 56.9
Cc1cc(S(=O)(=O)N2CCOCC2)ccc1OCC(=O)N1CCCC1	Vif imaging 65 (no result: SR-BI uptake up, TAG inh, SR-BI HDL uptake)
Cc1ccc(/C=C/C(=O)O)cc1S(=O)(=O)N1CCc2ccccc21	Vif imaging 58 (no result: TAG inh)
CC(=O)Nc1ccc(NC(=O)c2ccc(OCc3c(C)noc3C)cc2)cc1	Vif imaging 60.4
NC(=O)c1nsc(C(=O)N(c2cccc(F)c2)C(C(=O)NC2CCCC2)c2ccc(O)cc2)c1N (configuration not stated)	Vif imaging 91 (no result: TAG inh)
CC(Sc1nnc(Cc2cccs2)n1C)C(=O)Nc1ccc(C(N)=O)cc1 (configuration not stated)	none (no result: Bfl-1 A1 inh)
COc1ccc(NC(=O)Cn2cnc3c(oc4nc5c(cc43)COC(C)(C)C5)c2=O)cc1	none
CC(NC(=O)C1CCC(CNc2c(N3CCCCC3)c(=O)c2=O)CC1)c1ccccc1 (configuration not stated)	none
CN(C)c1ccc(N=C/C=C2\N(C)c3ccccc3C2(C)C)cc1	none
O=C(CCc1nnc(COc2ccccc2)o1)NCCc1cccs1	none (no result: Vif imaging)
COc1ccc(C(CNC(=O)C(C)Oc2ccc(Br)cc2)N2CCCCC2)cc1 (configuration not stated)	none
O=C(NCCCn1ccnc1)C(=O)NCC(c1cccnc1)N1CCN(c2ccccc2)CC1 (configuration not stated)	Vif imaging 53.7 (no result: Bfl-1 A1 inh)
CCOc1ccc(-n2c(SCC(=O)Nc3cc(OC)c([N+](=O)[O-])cc3C)nc3ccccc32)cc1	SR-BI HDL uptake 82 (no result: TAG inh)
O=C(CCC(=O)N1CCN(c2ccccc2F)CC1)N1CCN(c2ccc(F)cc2)CC1	none (no result: TAG inh)
COC(=O)C(C(=O)OC)C(C[N+](=O)[O-])c1ccc(OC)cc1 (configuration not stated)	none
O=C(COC(=O)COc1ccc(Cl)cc1Br)NC1CCCCCC1	Vif imaging 59 (no result: SR-BI uptake up)
CN(CC(=O)Nc1ccccc1Cl)CC(=O)Nc1sc2c(c1C(N)=O)CCC2	none
N#C/C(=C\c1ccc(N2CCCCC2)o1)C(N)=O	none (no result: Vif imaging)
O=C1c2cccc3c(N4CCCCC4)ccc(c23)C(=O)N1c1cccc(O)c1	Vif imaging 185.4
COc1ccc(CCC(=O)Nc2cc([N+](=O)[O-])ccc2OC)cc1	SR-BI HDL uptake 74 (no result: TAG inh, Vif imaging)
O=C(N/N=C/c1sc2ccccc2c1O)c1ccccc1	SR-BI HDL uptake 118.4 (no result: TAG inh)
Cc1ccc(NC(=O)c2cccc(C(=O)Nc3ccc(C)c(C)c3)n2)cc1C	SR-BI HDL uptake 75 (no result: Vif imaging)
CSc1nnc(Cc2cc(=O)[nH]c(=O)[nH]2)n1-c1cc(C)ccc1C	SR-BI uptake up 70
C[C@@H]1CCCCO[C@H](CN(C)Cc2ccc(C(=O)O)cc2)[C@H](C)CN([C@@H](C)CO)C(=O)c2cc(NC(=O)Nc3ccc(C(F)(F)F)cc3)ccc2O1	none (no result: Bfl-1 A1 inh, SR-BI uptake up, SR-BI HDL uptake, Vif imaging)
Cc1ccc2c(c1)/C(=N/OS(=O)(=O)c1ccccc1)CCS2	Vif imaging inconclusive
CCC(C)(C)NC(=O)C(c1ccc(OC)cc1)N(C(=O)CCC(=O)Nc1cc(C)on1)c1cccc(OC)c1 (configuration not stated)	none (no result: TAG inh)
Cc1ccccc1C(=O)Nc1c(C(=O)N2CCCC2)cnn1-c1ccccc1	none (no result: TAG inh, Vif imaging)
COc1cc(C(=O)Nc2ccc(Nc3ccccc3)cc2)cc(OC)c1OC	SR-BI HDL uptake 79 (no result: TAG inh)
CC(=O)c1sc(N/N=C\c2c(O)ccc3ccccc23)nc1C	SR-BI HDL uptake 97.1
CCN(CC(=O)NCc1ccc(F)cc1)C(=O)/C=C/c1ccc(S(=O)(=O)N(CC)CC)cc1	SR-BI HDL uptake 75.7 (no result: TAG inh)
COc1cc(C(=O)NCCOc2ccc(Cl)cc2)ccc1OCc1c(C)noc1C	SR-BI HDL uptake 84.5 (no result: Bfl-1 A1 inh)
N=c1n(Cc2ccc(Cl)cc2)c2ccccc2n1CC(O)COc1ccccc1 (configuration not stated)	TAG inh 73
CSc1ncccc1C(=O)NNC(=O)c1ccc(NS(=O)(=O)c2cccs2)cc1	none
Cc1ccc(NC(=O)Cn2c(=O)n(CCCC(=O)NCc3ccco3)c(=O)c3ccccc32)cc1	none
O=C(COC(=O)/C=C/c1ccccc1Cl)NC1CCCCCC1	SR-BI uptake up 65 (no result: TAG inh)
O=C(Nc1ccc(F)cc1)Nc1nnc(-c2ccco2)s1	none
O=C(NNC(=O)c1cccc2ccccc12)c1ccc(Cl)cc1	none (no result: Bfl-1 A1 inh)
CCn1cc([N+](=O)[O-])c(C(=O)N2N=C(c3ccc(Cl)c(Cl)c3)CC2c2ccccc2O)n1 (configuration not stated)	none
O=C(N/N=C/c1ccc(-c2ccccc2Cl)o1)c1ccccc1	none
